According to publication PMC4079330 (Journal of Medicinal Chemistry, 2014):

Assays:
Assay type in all cases: cell-based
[1] = tested on: NF-κB activation through TLR4 in HEK 293T cells; assay: SEAP reporter assay, LPS; settings: 20 ng/mL LPS, concentrations up to 100 μM
[2] = tested on: TNF-α in RAW 264.7 cells; assay: TNF-α ELISA; settings: supernatant from nitric oxide plates
[3] = tested on: iNOS (NOS2) mRNA in RAW 264.7 cells; assay: Quantitative RT-PCR of iNOS mRNA, LPS; settings: 20 ng/mL LPS, 20 h, maximal decrease over tested concentrations
In short: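 Quantitative real-time PCR for iNOS mRNA in RAW 264.7 cells co-incubated with 20 ng/mL LPS and a range of test compound concentrations for 20 h. Values expressed as fold change, with ligand-induced cells set to 1. Three biological replicates, each in technical duplicate, were averaged, with standard deviation as error.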

[4] = tested on: RAW 264.7 cells; assay: WST1 cell viability assay; settings: concentrations up to 100 μM
In short: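 Viability was read at every concentration tested in the NO assay, in RAW 264.7 cells given 20 ng/mL LPS plus a range of test compound concentrations. LC50 was taken as the concentration giving 50% cell viability. Test compound purity was above 95% by 1H NMR.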

[5] = tested on: NF-κB activation through TLR3 in HEK 293T cells; assay: SEAP reporter assay, Poly I:C; settings: 2.5 μg/mL Poly I:C, concentrations up to 100 μM
[6] = tested on: NF-κB signaling through tumor necrosis factor receptor (TNFR) in HEK 293T cells; assay: SEAP reporter assay, TNF-α; settings: 50 ng/mL TNF-α
[7] = tested on: iNOS protein in RAW 264.7 cells; assay: Western blot of iNOS protein; settings: 20 ng/mL LPS, normalized to GAPDH

In the case of `CC(C)(C)OC(=O)N(Cc1ccco1)C(=O)c1ccc(CN2C(=O)c3ccccc3S2(=O)=O)cc1` [compound 103, tert-butyl N-(furan-2-ylmethyl)-N-{4-[(1,1,3-trioxo-2,3-dihydro-1λ^6,2-benzothiazol-2-yl)methyl]benzoyl}carbamate], the “NF-κB activation (SEAP)” value [1] is reported as “did not down-regulate NF-κB activation”, the TNF-α cytokine levels [2] is reported as “no change in TNF-α cytokine levels” and the “decrease of iNOS mRNA” value [3] is reported as “up to 67%”. For the same compound, the cytotoxicity [4] was “no cytotoxicity”, the “NF-κB activation (SEAP)” value [5] was “did not down-regulate NF-κB activation” and the “NF-κB signaling (SEAP)” value [6] was “unaffected”. The iNOS protein expression [7] was “reduces iNOS protein expression in a dose-dependent fashion”.
